# SENP1 inh: SENP1 (human) catalytic domain inhibition; Q9P0U3; recombinant SENP1 catalytic domain, CyPet-SUMO1-YPet FRET cleavage; inhibition, % at 10 µM; 0.21% of 360,000 active;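 active means inhibition at least 30% at 10 µM, raw YFP signal under a set limit, fluorescence ratio 0.5 to 1.5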
# Target sequence (Q9P0U3 419-644 limits assumed): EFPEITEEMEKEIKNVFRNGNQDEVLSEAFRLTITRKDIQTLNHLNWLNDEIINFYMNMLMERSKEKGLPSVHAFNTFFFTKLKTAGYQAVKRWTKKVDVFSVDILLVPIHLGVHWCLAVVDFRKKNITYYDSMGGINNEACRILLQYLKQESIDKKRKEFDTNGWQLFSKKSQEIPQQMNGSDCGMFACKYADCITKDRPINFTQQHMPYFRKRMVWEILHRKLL
#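 System: Recombinant human SENP1 catalytic domain, His6-tagged | Incubation: Enzyme reaction for 50 min at room temperature, dark | Medium: Tris pH 8 with BME, BSA, NP40 and catalase | Also added: 25 nM SUMO1 FRET substrate | Compound: 10 µM single point, 0.5% DMSO | Measured by: FRET fluorescence in CFP and YFP emission channels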
# Rpn11 inh: blocks the human proteasome subunit Rpn11 | O00487 | human 26S proteasome, Ub4-pepOG fluorescence polarization; 20S core pre-blocked with epoxomicin | inhibition, % at 20 µM | 0.59% of 360,000 active | AID 588493;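 active means inhibition at 20 µM, scaled to each plate's controls, above about 33%, limit read from the data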
# Target sequence (O00487 whole entry, looked up): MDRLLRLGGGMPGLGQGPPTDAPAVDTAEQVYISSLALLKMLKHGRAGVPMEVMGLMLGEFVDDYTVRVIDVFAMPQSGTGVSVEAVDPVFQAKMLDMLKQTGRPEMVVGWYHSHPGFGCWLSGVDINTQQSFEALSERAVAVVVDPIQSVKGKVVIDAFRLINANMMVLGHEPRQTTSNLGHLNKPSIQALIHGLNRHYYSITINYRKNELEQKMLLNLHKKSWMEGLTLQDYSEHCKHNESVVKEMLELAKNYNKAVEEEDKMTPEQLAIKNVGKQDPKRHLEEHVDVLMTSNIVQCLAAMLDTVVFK
# HNF4A DNA FP: change in binding of human HNF4 alpha to DNA; AID 1224865; P41235; HNF4a-FITC DNA binding, fluorescence polarization, 1 h; activity change, % at 10 µM; 0.3% of 360,000 active; in the data active means activity change above about 30%, passing the limit was not always enough
# CSN inh: inhibitors of human CSN-mediated cullin deneddylation | Q92905 | Purified CSN, SCF-Nedd8-OG deneddylation, fluorescence polarization | inhibition, % at 12.5 µM | 0.38% of 360,000 active | AID 651999;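 active means pattern-corrected inhibition above about 35%, with an unprinted fluorescence ratio check between 0.5 and 1.5, limit read from the data, passing the limit was not always enough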
#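 Schedule: reaction 90 min, room temperature / Assay system: HEK293T-derived human Csn5 enzyme / Input: Csn5 at 0.24 nM final / Measure: inhibition of Csn5 cleavage, % / Control set: substrate-only high control, full reaction low control / Technique: fluorescence polarization of the substrate / Buffer or medium: Tris/NaCl/DTT buffer, pH 7.5 / Reagent: SCFSkp2-Nedd8OG substrate at 10 nM final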
# TPT1 inh: inhibitors of Candida albicans tRNA 2'-phosphotransferase TPT1; recombinant caTPT1, FP RNA substrate dephosphorylation; inhibition, % at 5 µM; 0.81% of 300,000 active; AID 1962;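 active means inhibition above the mean of all tested compounds plus 3 SD, set per screening campaign, cut at about 24% in these data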
# Rpn11 confirm: confirmation of human proteasome Rpn11 inhibitors | shares compounds with Rpn11 inh | purified human 26S proteasome, Ub4-pepOG fluorescence polarization; proteasome pretreated with epoxomicin | 29% of 1,900 active | inhibition, % at 20 µM
# MMP-2 counter-1: MMP-2 (human) inhibition counter-screen; AID 602330; shares compounds with Rpn11 inh; recombinant MMP-2, FRET peptide cleavage fluorescence; 4% of 1,900 active; inhibition, % at 20 µM;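 further: human MMP-2 activated beforehand with APMA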
# Thrombin FP: thrombin (bovine) inhibition counter-screen; bovine thrombin cleavage of Ub4-pepOG, fluorescence polarization; AID 602333; 13% of 1,900 active; shares compounds with Rpn11 inh; inhibition, % at 20 µM;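 active means mean inhibition at least 40% at 20 µM, or signal 3 deviations below plate average, so some actives read negative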
# SENP1 conf: confirmation of human SENP1 SUMO protease inhibitors. 34% of 520 active. inhibition, % at 10 µM. AID 651678. shares compounds with SENP1 inh. recombinant SENP1, CyPet-SUMO1-YPet FRET cleavage; in the data active means inhibition mostly above about 35%, no sharp cut-off; inactive means mostly below about 32%
# SENP1 kinetic: confirmation of human SENP1 SUMO protease inhibitors, kinetic | recombinant SENP1, CyPet-SUMO1-YPet FRET kinetic cleavage | shares compounds with SENP1 inh | inhibition, % at 10 µM | 26% of 520 active; in the data active means inhibition mostly above about 32%, no sharp cut-off; inactive means mostly below about 29%
# CSN deneddyl val: validation of inhibitors of human CSN-mediated cullin deneddylation; shares compounds with CSN inh; Csn5 deneddylation of SCF-Nedd8OG, fluorescence polarization, 90 min; 62% of 540 active; AID 720654; inhibition, % at 16.6 µM; in the data active means inhibition above about 50%
# MMP-2 counter-2: MMP-2 (human) inhibition, counter-screen for CSN hits | shares compounds with CSN inh | recombinant MMP-2, FRET substrate fluorescence, 60 min | inhibition, % at 16.6 µM | 33% of 540 active | AID 720655;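 active means corrected plate-normalized z-score of 5 or more, or -5 or less, or inhibition of 15% or more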
# Thrombin cntr: blocks bovine thrombin in a CSN deneddylation counter-screen. AID 720656. shares compounds with CSN inh. bovine thrombin cleavage of Ub4-pepOG, fluorescence polarization. 49% of 540 active. inhibition, % at 16.6 µM;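 active means inhibition at or above a set limit, with a fluorescence interference ratio between 0.5 and a set maximum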
# A number is an active result; i = inactive; nt = not tested or not shown. An excerpt weighted towards active compounds, which were near 1.6% of everything screened. Unless noted, no stated cut-off is given here; in the data, active means inhibition above about 40%; inactive means the rest.
SMILES,SENP1 inh,Rpn11 inh,HNF4A DNA FP,CSN inh,TPT1 inh,Rpn11 confirm,MMP-2 counter-1,Thrombin FP,others
CCN(C=C1CC2C3CC=C4CC(O)CCC4(C)C3CCC2(C)C1=O)CC (stereo not drawn),i,i,i,i,nt,nt,nt,nt,
O=C1NC(=O)N(c2ccccc2)C(=O)/C1=C/C=C/c1ccco1,i,52,i,42,i,i,i,i,CSN deneddyl val=58;MMP-2 counter-2=16;Thrombin cntr=i
COc1ccc(OC)c(-n2c(O)c(C=Nc3c(C)n(C)n(-c4ccccc4)c3=O)c(=O)[nH]c2=S)c1,i,66,i,i,i,41,i,i,
C=C(C)[C@@H]1[C@H]2OC(=O)[C@H]1[C@]1(O)C[C@H]3O[C@]34C(=O)O[C@H]2[C@]14C,i,i,i,i,nt,nt,nt,nt,
CN(C)c1ccc(/C=C/C=C2/C(=O)NC(=O)N(c3ccccc3)C2=O)cc1,i,95,i,38,nt,65,i,i,CSN deneddyl val=72;MMP-2 counter-2=i;Thrombin cntr=i
COc1ccc(CN2CCN(C(=O)COc3ccc4ccccc4c3)CC2)c(OC)c1,i,i,i,i,i,nt,nt,nt,
O=C1NC(=O)C(Sc2ccccc2[N+](=O)[O-])C(=O)N1,32,i,i,i,i,nt,nt,nt,SENP1 conf=i;SENP1 kinetic=i
O=C1NC(=O)N(CCc2ccc(F)cc2)C(=O)/C1=C\C=C\c1ccccc1,i,i,i,i,nt,nt,nt,nt,
CCOc1ccccc1-n1c(O)c(C=Nc2c(C)n(C)n(-c3ccccc3)c2=O)c(=O)[nH]c1=O,i,i,i,i,i,nt,nt,nt,
CCc1ccc(N2C(=O)NC(=O)/C(=C\c3cccn3CCOc3ccc(C(C)C)cc3)C2=O)cc1,i,62,i,i,i,i,i,i,
CCC(C)N1CCN(C(=O)COc2ccc3ccccc3c2)CC1 (stereo not drawn),i,79,i,i,i,i,i,i,
CCCCn1c(O)c(/C=N/N2CCCCC2c2cccnc2)c(=O)[nH]c1=S (stereo not drawn),i,i,i,i,i,nt,nt,nt,
C/C(=N\N1CCN(C)CC1)c1c(O)[nH]c(=O)[nH]c1=O,i,i,i,i,i,nt,nt,nt,
COC(=O)C1=C(c2ccc(F)cc2OCc2ccccc2)C[C@@H]2CC[C@H]1N2C(=O)NCc1ccc(C)cc1,i,i,i,i,nt,nt,nt,nt,
CC(C)c1ccc(N2C(=O)NC(=O)/C(=C/c3cnc(-c4ccccc4)nc3)C2=O)cc1,i,i,i,i,i,nt,nt,nt,
Cn1c(=O)c2c(nc(N/N=C/c3c(O)n(C4CCCCC4)c(=S)[nH]c3=O)n2C)n(C)c1=O,i,42,i,i,i,i,i,i,
O=C1NCN(c2ccccc2)C12CCN(C(c1ccccc1)c1nnnn1Cc1ccccc1)CC2 (stereo not drawn),i,i,i,i,nt,nt,nt,nt,
O=[N+]([O-])c1ccccc1Cl,i,i,nt,i,nt,nt,nt,nt,
COc1ccc(N2C(=O)/C(=C/c3ccc(C)o3)C(=O)NC2=S)cc1,i,71,i,i,nt,61,56,63,

# Compound activity from PubChem BioAssay.
